Screening results deposited in PubChem BioAssay by several laboratories.
V-ATPase pHluor: yeast V-ATPase proton transport regulation by pHLuorin. S. cerevisiae, pHLuorin cytosolic pH fluorescence. response, % at 10 µM. 350,000 tested, 0.37% active. AID 504577; in the data active = response mostly above about 7.3%, no sharp cut-off; inactive = mostly below about 5.4%; note: actives read high
ADAM17 inh: ADAM17 inhibition, QFRET primary screen. P78536. inhibition, % at 6.95 µM. recombinant ADAM17, EDANS/DABCYL FRET peptide cleavage. 370,000 tested, 0.83% active;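 active = inhibition above the mean of compounds lying between control limits plus 3 SD, set per campaign, cut at about 8.5% in these data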
ADAM10 inh: inhibitors of human ADAM10; inhibition, % at 7 µM; recombinant ADAM10, EDANS/DABCYL FRET peptide cleavage, 3 h; O14672; AID 720582; 370,000 tested, 0.62% active;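 active = inhibition above a per-campaign cutoff equal to the mean of compounds falling between control-based bounds plus 3 SD, cut at about 20% in these data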
Target sequence (O14672 214-748 limits assumed): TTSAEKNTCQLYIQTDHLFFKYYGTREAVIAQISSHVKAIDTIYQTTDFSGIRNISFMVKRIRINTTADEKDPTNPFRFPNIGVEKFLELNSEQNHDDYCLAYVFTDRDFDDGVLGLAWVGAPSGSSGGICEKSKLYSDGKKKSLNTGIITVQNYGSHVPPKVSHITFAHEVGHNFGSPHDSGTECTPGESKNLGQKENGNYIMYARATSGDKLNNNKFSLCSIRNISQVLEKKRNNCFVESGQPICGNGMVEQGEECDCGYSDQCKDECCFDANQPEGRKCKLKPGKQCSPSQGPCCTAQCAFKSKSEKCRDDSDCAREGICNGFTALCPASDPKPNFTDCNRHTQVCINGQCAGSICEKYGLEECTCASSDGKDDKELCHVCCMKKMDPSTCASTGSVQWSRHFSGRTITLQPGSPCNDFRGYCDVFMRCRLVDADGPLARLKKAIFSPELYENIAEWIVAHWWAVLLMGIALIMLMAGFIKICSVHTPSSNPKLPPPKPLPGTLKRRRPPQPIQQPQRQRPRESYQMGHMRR
aDG glyco up: increases alpha dystroglycan glycosylation. Pro5-aDG cells, alpha-DG glycosylation AlphaScreen (IIH6); 0% Pro5, 100% B10-LARGE cell signal. activation, % at 10 µM. 360,000 tested, 0.22% active. AID 624168;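 active = activation of at least 8% versus controls, or a plate z-score of at least 8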;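 note: Pro5 are CHO cells carrying HIG-tagged alpha-DG that lacks glycosylation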
MPTP block: permeability transition pore inhibition; isolated mouse mitochondria, Ca2+ swelling absorbance, 30 min; inhibition, % at 10 µM; 360,000 tested, 1.4% active; AID 602449;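 active = inhibition of 50% or more, scaled per plate between neutral and stimulator controls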
Hep lipid drop: modulators of hepatic lipid droplet formation. AML12 mouse hepatocytes, oleate lipid droplets, BODIPY imaging. inhibition, % at 6.5 µM. 240,000 tested, 0.4% active. AID 1656;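 active = lipid droplet intensity inhibited by at least 50%, with more than 500 cells counted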
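Material: mouse AML12 hepatocyte cell line, fixed after treatment; Timing: compound with oleate, overnight; Technique: high-content imaging of BODIPY-stained droplets and DAPI nuclei; Probe or stimulus: oleate, 100 µM final; Dosing: compound at 6.5 µM only.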
Hep lipid conf: confirmation of inhibitors of hepatic lipid droplet formation. shares compounds with Hep lipid drop. AML12 mouse hepatocytes, BODIPY lipid droplet imaging; droplets induced with 100 µM oleic acid. inhibition, % at 5.2 µM. 870 tested, 65% active. AID 463183;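 active = inhibition of lipid droplet metric at least 50%, with more than 300 cells in each of four replicates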
AML12 tox img: toxic to AML12 mouse hepatocytes in counter-screen | shares compounds with Hep lipid drop | DAPI nuclear morphology cytotoxicity imaging; active compounds read high; cells fed 100 µM oleate overnight | z-score at 5 µM | 870 tested, 3% active; in the data active = z-score above about 6.3;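 note: compound exposure lasted overnight at 37 °C before fixation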
AML12 tox ATP: AML12 hepatocyte cytotoxicity, confirmed; shares compounds with Hep lipid drop; AML12 mouse hepatocyte viability, ATP luminescence; cells loaded with 100 µM oleic acid; cytotoxicity, % at 50 µM; 530 tested, under 10 active; AID 463219;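 active = cytotoxicity above 50% in each of four replicates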;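 note: compound exposure lasted overnight at 37 °C before the ATP read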
Numbers stand for hits. An excerpt weighted towards active compounds, which were near 3.1% of everything screened.

For Cc1ccc(-n2nc3c(=O)n(CC(=O)NC4CCCCC4)nc(C)c3c2C)cc1 the results were V-ATPase pHluor inactive, ADAM17 inh inactive, ADAM10 inh inactive, aDG glyco up inactive, MPTP block inactive, Hep lipid drop 57, Hep lipid conf 88, AML12 tox img inactive and AML12 tox ATP inactive.
For CCOC(=O)c1ccc(NC(=O)CSc2nc3c(c(=O)n2-c2ccccc2OC)SCC3)cc1 the results were V-ATPase pHluor inactive, ADAM17 inh inactive, ADAM10 inh inactive, aDG glyco up inactive, MPTP block inactive, Hep lipid drop 87, Hep lipid conf 105, AML12 tox img inactive and AML12 tox ATP inactive.
For COC(=O)[C@]12C[C@H](CC(=O)N3CCSCC3)C(=O)N(CCc3ccc(OC)c(OC)c3)C1=C[C@H](C1CCCC1)O[C@@H]2C the results were ADAM17 inh inactive and ADAM10 inh inactive.
For COC(=O)[C@]12C[C@H](CC(=O)N3CCN(C(=O)c4ccco4)CC3)C(=O)N(CCc3ccc(OC)c(OC)c3)C1=C[C@H](COCc1ccccc1)O[C@@H]2C the results were ADAM17 inh inactive and ADAM10 inh inactive.
Screening O=C1c2ccccc2-c2onc3ccc(N4CCCC4)c1c23 returned V-ATPase pHluor inactive, ADAM17 inh inactive, ADAM10 inh inactive, aDG glyco up inactive, MPTP block inactive and Hep lipid drop inactive.
CC(C)N1CCCCC(NC(=O)Cc2ccccc2)C1=O (stereo unspecified) was read as ADAM17 inh inactive and ADAM10 inh inactive.
For NC(=S)N/N=C/c1ccccc1O the results were V-ATPase pHluor inactive, ADAM17 inh inactive, ADAM10 inh inactive, aDG glyco up inactive, MPTP block inactive and Hep lipid drop inactive.
`COC(=O)c1cc(NC(=O)C2COc3ccccc3O2)ccc1Cl` (stereo unspecified) gave V-ATPase pHluor inactive, ADAM17 inh inactive, ADAM10 inh inactive, aDG glyco up inactive, MPTP block inactive and Hep lipid drop inactive.
`CNC(=O)c1cnc(-c2ccccc2)nc1-c1ccccc1` gave V-ATPase pHluor inactive, ADAM17 inh inactive, ADAM10 inh inactive, aDG glyco up inactive and MPTP block inactive.
COc1ccc(NC(=O)Cc2c(Sc3ccccc3)c3ccccc3n2C)cc1 was read as V-ATPase pHluor inactive, ADAM17 inh inactive, ADAM10 inh inactive, aDG glyco up inactive, MPTP block inactive, Hep lipid drop 61, Hep lipid conf 91, AML12 tox img inactive and AML12 tox ATP inactive.
O=C(NCc1ccccc1)C(c1ccccc1F)N(C(=O)c1csnn1)C1CCCC1 (stereo unspecified) was read as V-ATPase pHluor inactive, ADAM17 inh inactive, ADAM10 inh inactive, aDG glyco up inactive, MPTP block inactive, Hep lipid drop 71.3, Hep lipid conf 92.2, AML12 tox img inactive and AML12 tox ATP inactive.
`CCOC(=O)[C@]12CCC=C1N(Cc1ccc(Cl)cc1Cl)C(=O)[C@H](CC(=O)NCc1cccc3ccccc13)C2` gave ADAM17 inh inactive, ADAM10 inh inactive, aDG glyco up inactive and MPTP block inactive.
Screening Cc1ccccc1-c1cc2nc(-c3ccc([N+](=O)[O-])cc3)cc(=O)n2[nH]1 returned V-ATPase pHluor inactive, ADAM17 inh inactive, ADAM10 inh inactive, aDG glyco up inactive, MPTP block inactive and Hep lipid drop inactive.
For CCN(Cc1ccccc1)C(c1ccccn1)c1nnnn1C1CCCCC1 (stereo unspecified) the results were V-ATPase pHluor inactive, ADAM17 inh inactive, ADAM10 inh inactive, aDG glyco up inactive, MPTP block inactive and Hep lipid drop inactive.
For Clc1ccccc1CN(Cc1ccco1)Cc1nnnn1C1CCCC1 the results were V-ATPase pHluor inactive, ADAM17 inh inactive, ADAM10 inh inactive, aDG glyco up inactive, MPTP block inactive, Hep lipid drop 67.9, Hep lipid conf inactive and AML12 tox img inactive.
`CCC[C@H]1[C@@H](OC(=O)NCc2ccccc2)CC[C@@]23CCCN2C(=O)CCC[C@@H]13` gave ADAM17 inh inactive and ADAM10 inh inactive.
C=C(C)COc1ccc(-c2[nH]ncc2Oc2ccccc2OC)c(O)c1 was read as V-ATPase pHluor inactive, ADAM17 inh inactive, ADAM10 inh inactive, aDG glyco up inactive, MPTP block inactive and Hep lipid drop inactive.
Screening O=C1CSC(c2cn(-c3ccccc3)nc2-c2ccccc2)N1Cc1ccco1 (stereo unspecified) returned V-ATPase pHluor inactive, ADAM17 inh inactive, ADAM10 inh inactive, aDG glyco up inactive, MPTP block inactive, Hep lipid drop 61, Hep lipid conf 87, AML12 tox img inactive and AML12 tox ATP inactive.
For COc1ccc(C(=O)OCC(=O)NC(C)CCc2ccccc2)cc1OC (stereo unspecified) the results were V-ATPase pHluor inactive, ADAM17 inh inactive, ADAM10 inh inactive, aDG glyco up inactive, MPTP block inactive, Hep lipid drop 62, Hep lipid conf 72, AML12 tox img inactive and AML12 tox ATP inactive.
For Cc1oc2ccc(OCc3ccc(F)cc3Cl)cc2c1C(=O)O the results were V-ATPase pHluor inactive, ADAM17 inh inactive, ADAM10 inh inactive, aDG glyco up inactive, MPTP block inactive, Hep lipid drop 57, Hep lipid conf inactive and AML12 tox img inactive.
Screening Cc1ccc(-n2nc3c(=O)n(C(C)C(=O)NCCc4cccs4)nc(C)c3c2C)cc1 (stereo unspecified) returned V-ATPase pHluor inactive, aDG glyco up inactive, MPTP block inactive, Hep lipid drop 53, Hep lipid conf 96, AML12 tox img inactive and AML12 tox ATP inactive.
For Cc1ccc(Cn2cc(CN3[C@@H](CC(C)C)COc4cc(Br)ccc4S3(=O)=O)nn2)cc1 the results were ADAM17 inh inactive and ADAM10 inh inactive.
`COc1ccc(S(=O)(=O)N(c2onc(C)c2Cl)S(=O)(=O)c2ccc(OC)cc2)cc1` gave V-ATPase pHluor inactive, ADAM17 inh inactive, ADAM10 inh inactive, aDG glyco up inactive, MPTP block inactive, Hep lipid drop 60, Hep lipid conf inactive and AML12 tox img inactive.
`CCCSC(=O)N(CC)CC(=O)Nc1c(CC)cccc1CC` gave V-ATPase pHluor inactive, aDG glyco up inactive, MPTP block inactive, Hep lipid drop 64, Hep lipid conf 90, AML12 tox img inactive and AML12 tox ATP inactive.
`O[C@H](COc1cccc(Br)c1)CN1CCC(C(O)(c2ccccc2)c2ccccc2)CC1` gave ADAM17 inh inactive and ADAM10 inh inactive.
